Experimental data: ChEMBL document CHEMBL4665711, “Synthesis of (Z)-3-(arylamino)-1-(3-phenylimidazo[1,5-a]pyridin-1-yl)prop-2-en-1-ones as potential cytotoxic agents” (Bioorg Med Chem Lett, 2020)
pIC50: −log10 of the molar value. Active and inactive are the calls of the source. The calls are words filed in the database; no cut-off is given here.

Experiments:
HCT-116 [1] = experiment: Cytotoxicity against human HCT-116 cells assessed as induction of cell morphological changes at 0.5 to 2.5 uM incubated for 48 hrs by phase contrast microscopy; type: functional, cell-based; conditions: dose microM 0.5-2.5, time 48.0 hrs
HCT-116 [2] = experiment: Induction of ROS production in human HCT-116 cells incubated for 24 hrs by DCFDA staining based fluorescence microscopic analysis; type: functional, cell-based; conditions: dose microM 0.5-2.5, time 24.0 hrs
Summary of the method: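 For intracellular ROS, HCT-116 cells were incubated at 0.5, 1 and 2.5 µM for 24 h and stained with DCFDA. Cells were imaged by fluorescence microscopy, and DCF fluorescence was quantified at 480/535 nm excitation/emission in arbitrary units against control.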

HCT-116 [3] = experiment: Induction of apoptosis in human HCT-116 cells assessed as loose cell structure at 0.5 to 2.5 uM incubated for 48 hrs by DAPI staining based fluorescence microscopic analysis; type: functional; conditions: dose microM 0.5-2.5, time 48.0 hrs
Summary of the method: (§1)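 Nuclear morphology was imaged by fluorescence microscopy using a DAPI filter at 200×; untreated cells served as control.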

HCT-116 [4] = experiment: Induction of mitochondrial membrane potential loss in human HCT-116 cells assessed as cells with hyperpolarized mitochondria by measuring decrease in J-aggregates red fluorescence intensity at 1 uM incubated for 48 hrs by JC1 staining based flow cytometry analysis (reference value: 86.42 %); type: functional; parameters: scale not given: the % may be the effect or the level left
HCT-116 [5] = experiment: Induction of cell cycle arrest in human HCT-116 cells assessed as S phase at 1 uM incubated for 48 hrs by propidium iodide based flow cytometry analysis (reference value: 7.8 %); type: functional
MDA-MB-231 = experiment: Cytotoxicity against human MDA-MB-231 cells assessed as reduction in cell viability incubated for 48 hrs by MTT assay; type: functional, cell-based; conditions: MDA-MB-231, 48 h
Summary of the method: (§2)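 Cancer cell lines were exposed to drug for 48 h, and the 50% inhibitory concentration was determined. Values are averages of three individual experiments. A549, HCT-116, BT-474 and MDA-MB-231 are human lines; B16F10 is a murine melanoma line.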

HCT-116 [6] = experiment: Induction of apoptosis in human HCT-116 cells assessed as early apoptotic cells at 0.5 uM incubated for 48 hrs by annexin-V and propidium iodide staining based flow cytometry analysis (reference value: 1.87 %); type: functional
HCT-116 [7] = experiment: Induction of apoptosis in human HCT-116 cells assessed as early apoptotic cells at 2.5 uM incubated for 48 hrs by annexin-V and propidium iodide staining based flow cytometry analysis (reference value: 1.87 %); type: functional
HCT-116 [8] = experiment: Induction of mitochondrial membrane potential loss in human HCT-116 cells assessed as cells with hyperpolarized mitochondria by measuring decrease in J-aggregates red fluorescence intensity at 2.5 uM incubated for 48 hrs by JC1 staining based flow cytometry analysis (reference value: 86.42 %); type: functional; parameters: scale not given: the % may be the effect or the level left
HCT-116 [9] = experiment: Cytotoxicity against human HCT-116 cells assessed as reduction in cell viability at 0.5 to 2.5 uM incubated for 48 hrs by phase contrast microscopy; type: functional, cell-based; conditions: dose microM 0.5-2.5, time 48.0 hrs
HCT-116 [10] = experiment: Induction of cell cycle arrest in human HCT-116 cells assessed as sub-G1 phase at 1 uM incubated for 48 hrs by propidium iodide based flow cytometry analysis (reference value: 2.1 %); type: functional
HCT-116 [11] = experiment: Induction of apoptosis in human HCT-116 cells assessed as condensed DNA at 0.5 to 2.5 uM incubated for 48 hrs by DAPI staining based fluorescence microscopic analysis; type: functional, cell-based; conditions: dose microM 0.5-2.5, time 48.0 hrs; summary of the method: as §1
HCT-116 [12] = experiment: Induction of mitochondrial membrane potential loss in human HCT-116 cells assessed as cells with depolarized mitochondria by measuring increase in J-monomer green fluorescence intensity at 0.5 uM incubated for 48 hrs by JC1 staining based flow cytometry analysis (reference value: 12.53 %); type: functional
HCT-116 [13] = experiment: Induction of cell cycle arrest in human HCT-116 cells assessed as G2/M phase at 2.5 uM incubated for 48 hrs by propidium iodide based flow cytometry analysis (reference value: 15.3 %); type: functional
HCT-116 [14] = experiment: Induction of cell cycle arrest in human HCT-116 cells assessed as G2/M phase at 1 uM incubated for 48 hrs by propidium iodide based flow cytometry analysis (reference value: 15.3 %); type: functional
HCT-116 [15] = experiment: Induction of apoptosis in human HCT-116 cells assessed as necrotic cells at 0.5 uM incubated for 48 hrs by annexin-V and propidium iodide staining based flow cytometry analysis (reference value: 0.36 %); type: functional
HCT-116 [16] = experiment: Induction of apoptosis in human HCT-116 cells assessed as micronuclei formation at 0.5 to 2.5 uM incubated for 48 hrs by DAPI staining based fluorescence microscopic analysis; type: functional, cell-based; conditions: dose microM 0.5-2.5, time 48.0 hrs; summary of the method: as §1
HCT-116 [17] = experiment: Induction of apoptosis in human HCT-116 cells assessed as increase in DNA breakdown incubated for 24 hrs by acridine orange staining based microscopic analysis; type: functional, cell-based; conditions: dose microM 0.5-2.5, time 24.0 hrs
Summary of the method: (§3)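 HCT-116 cells were incubated at 0.5, 1.0 and 2.5 µM for 24 h and stained with acridine orange. Green fluorescence (excitation 480-490 nm), chromatin distribution and blebbing were inspected microscopically at 200× against untreated controls.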

HCT-116 [18] = experiment: Induction of apoptosis in human HCT-116 cells assessed as reduction in green fluorescence intensity at 0.5 to 2.5 uM incubated for 24 hrs by acridine orange staining based microscopic analysis; type: functional, cell-based; conditions: dose microM 0.5-2.5, time 24.0 hrs; summary of the method: as §3
HCT-116 [19] = experiment: Induction of apoptosis in human HCT-116 cells assessed as viable cells at 0.5 uM incubated for 48 hrs by annexin-V and propidium iodide staining based flow cytometry analysis (reference value: 96.29 %); type: functional; conditions: read-out: Activity
B16-F10 = experiment: Cytotoxicity against mouse B16-F10 cells assessed as reduction in cell viability incubated for 48 hrs by MTT assay; type: functional, cell-based; conditions: B16-F10, 48 h; summary of the method: as §2
HCT-116 [20] = experiment: Cytotoxicity against human HCT-116 cells assessed as reduction in cell viability incubated for 48 hrs by MTT assay; type: functional, cell-based; conditions: HCT-116, 48 h; summary of the method: as §2
HCT-116 [21] = experiment: Induction of mitochondrial membrane potential loss in human HCT-116 cells assessed as cells with depolarized mitochondria by measuring increase in J-monomer green fluorescence intensity at 1 uM incubated for 48 hrs by JC1 staining based flow cytometry analysis (reference value: 12.53 %); type: functional
HCT-116 [22] = experiment: Induction of cell cycle arrest in human HCT-116 cells assessed as G0/G1 phase at 0.5 uM incubated for 48 hrs by propidium iodide based flow cytometry analysis (reference value: 28.2 %); type: functional
HCT-116 [23] = experiment: Induction of apoptosis in human HCT-116 cells assessed as late apoptotic cells at 2.5 uM incubated for 48 hrs by annexin-V and propidium iodide staining based flow cytometry analysis (reference value: 1.48 %); type: functional
HCT-116 [24] = experiment: Induction of apoptosis in human HCT-116 cells assessed as membrane blebbing at 0.5 to 2.5 uM incubated for 24 hrs by acridine orange staining based microscopic analysis; type: functional, cell-based; conditions: dose microM 0.5-2.5, time 24.0 hrs; summary of the method: as §3
HCT-116 [25] = experiment: Induction of apoptosis in human HCT-116 cells assessed as necrotic cells at 1 uM incubated for 48 hrs by annexin-V and propidium iodide staining based flow cytometry analysis (reference value: 0.36 %); type: functional
HCT-116 [26] = experiment: Induction of apoptosis in human HCT-116 cells assessed as early apoptotic cells at 1 uM incubated for 48 hrs by annexin-V and propidium iodide staining based flow cytometry analysis (reference value: 1.87 %); type: functional
HCT-116 [27] = experiment: Inhibition of colony formation in human HCT-116 cells incubated for 10 days by crystal violet staining based assay; type: functional, cell-based; conditions: dose microM 0.25-1, time 10.0 day
Summary of the method: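 HCT-116 cells exposed in medium to 0.25, 0.5 and 1 μM over 10 days to allow colonies to form. Colonies visualised by crystal violet staining and counted relative to untreated control cells.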

Question: For `O=C(/C=C\Nc1ccc(Cl)cc1)c1nc(-c2ccc(F)cc2)n2ccccc12`, which Activity (HCT-116 [1]) is on record?
Answer: Active

Question: And the Activity (HCT-116 [2])?
Answer: Dose-dependent effect

Question: What about the Activity (HCT-116 [3]) of the same compound?
Answer: Active

Question: What about the Activity (HCT-116 [4]) of the same compound?
Answer: 78.07%

Question: What about the Activity (HCT-116 [5]) of the same compound?
Answer: 9.7%

Question: And the pIC50 (MDA-MB-231)?
Answer: 5.37

Question: What about the Activity (HCT-116 [6]) of the same compound?
Answer: 6.17%

Question: What about the Activity (HCT-116 [7]) of the same compound?
Answer: 2.29%

Question: And the Activity (HCT-116 [8])?
Answer: 76.3%

Question: What about the Activity (HCT-116 [9]) of the same compound?
Answer: Active

Question: What about the Activity (HCT-116 [10]) of the same compound?
Answer: 1.9%

Question: What about the Activity (HCT-116 [11]) of the same compound?
Answer: Active

Question: What about the Activity (HCT-116 [12]) of the same compound?
Answer: 13.5%

Question: What about the Activity (HCT-116 [13]) of the same compound?
Answer: 15.6%

Question: And the Activity (HCT-116 [14])?
Answer: 16.4%

Question: What about the Activity (HCT-116 [15]) of the same compound?
Answer: 0.68%

Question: And the Activity (HCT-116 [16])?
Answer: Active

Question: And the Activity (HCT-116 [17])?
Answer: Dose-dependent effect

Question: And the Activity (HCT-116 [18])?
Answer: Active

Question: What about the viability at 0.5 µM (HCT-116 [19]) of the same compound?
Answer: 87.5%

Question: What about the pIC50 (B16-F10) of the same compound?
Answer: 4.96

Question: And the pIC50 (HCT-116 [20])?
Answer: 5.92

Question: What about the Activity (HCT-116 [21]) of the same compound?
Answer: 20.53%

Question: And the Activity (HCT-116 [22])?
Answer: 31.5%

Question: What about the Activity (HCT-116 [23]) of the same compound?
Answer: 6.97%

Question: What about the Activity (HCT-116 [24]) of the same compound?
Answer: Active

Question: What about the Activity (HCT-116 [25]) of the same compound?
Answer: 3.49%

Question: What about the Activity (HCT-116 [26]) of the same compound?
Answer: 3.78%

Question: And the inhibition (HCT-116 [27])?
Answer: Dose-dependent effect
